Measured values as given in ChEMBL document CHEMBL4138212, “Novel triazine dimers with potent antitrypanosomal activity” (Eur J Med Chem, 2018).
pIC50: −log10 of the molar value. Activity calls are given as the source filed them. The rule behind the calls is not given here.

Columns and labels:
[1] = tested on: Trypanosoma brucei brucei; test: Antitrypanosomal activity against suramin-sensitive Trypanosoma brucei brucei Squib 427 after 72 hrs by resazurin dye-based fluorometric method; type: functional, organism-based; details: Squib 427, 72 h
Method in brief: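 Bloodstream parasites in HMI-9 with 10% heat-inactivated FBS at 7×10⁴/mL were exposed to five 4-fold dilutions from 64 µg/mL for 72 h at 37 °C in 5% CO₂. IC₅₀ comes from % growth reduction versus controls, as the mean of at least two independent determinations.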

[2] = tested on: Trypanosoma brucei rhodesiense; test: Antitrypanosomal activity against Trypanosoma brucei rhodesiense STIB-900 after 72 hrs by resazurin dye-based fluorometric method; type: functional, organism-based; details: STIB-900, 72 h
Method in brief: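 Parasites in HMI-9 with 10% heat-inactivated FBS at 2×10⁴/mL were exposed to five 4-fold dilutions from 64 µg/mL for 72 h at 37 °C in 5% CO₂. IC₅₀ comes from % growth reduction versus controls, as the mean of at least two independent determinations.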

[3] = tested on: Trypanosoma cruzi; test: Antitrypanosomal activity against beta-galactosidase expressing nifurtimox-sensitive Trypanosoma cruzi Tulahuen CL2 infected in human MRC5 SV2 cells assessed as decrease in parasite burden after 168 hrs by spectrophotometric method; type: functional, organism-based; details: Tulahuen CL2, MRC-5 SV2, 168 h
[4] = tested on: Leishmania infantum; test: Antileishmanial activity against amastigote stage of Leishmania infantum MHOM/MA(BE)/67 infected in mouse primary peritoneal macrophages assessed as decrease in parasite burden after 120 hrs by Giemsa staining-based microscopic method; type: functional, organism-based; details: MHOM/MA(BE)/67, 120 h
[5] = tested on: Plasmodium falciparum; test: Antiplasmodial activity against chloroquine-resistant Plasmodium falciparum K1 infected in human O-positive erythrocytes assessed as decrease in parasitaemia after 72 hrs by NBT dye-based spectrophotometric method; type: functional, organism-based; details: K1, 72 h
[6] = Cytotoxicity against human MRC5 SV2 cells assessed as decrease in cell viability after 72 hrs by resazurin dye-based fluorometric method; details: MRC-5 SV2, 72 h
[7] = tested on: Trypanosoma brucei brucei; test: Antitrypanosomal activity against suramin-sensitive Trypanosoma brucei brucei Squib 427 infected in Swiss mouse assessed as reduction in parasitemia at 10 mg/kg administered first dose orally 1/2 hrs prior to infection followed by dosed intraperitoneally as qd for 5 days measured on day 4 of compound dosing by Giemsa staining-based microscopic method relative to control; type: functional; design: scale not given: the % may be the effect or the level left
Method in brief: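 Female Swiss mice, 6 per group, were infected IP with about 1×10⁴ trypanosomes on day 0. The first dose was given orally ½ h before infection, then IP for 5 days, in DMSO, DMSO/PEG200 (1/50) or PBS for suramin. On day 4, tail-vein blood smears were Giemsa-stained and counted microscopically. Activity = 100 − (mean parasitemia treated/mean vehicle-infected control)×100.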

[8] = tested on: Trypanosoma brucei brucei; test: Antitrypanosomal activity against suramin-sensitive Trypanosoma brucei brucei Squib 427 infected in Swiss mouse assessed as increase in mouse survival at 10 mg/kg administered first dose orally 1/2 hrs prior to infection followed by dosed intraperitoneally as qd for 5 days measured on day 14 post infection; type: functional, organism-based
Method in brief: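 Female Swiss mice, 6 per group, were infected IP with about 1×10⁴ trypanosomes in 0.25 ml PBS-diluted donor blood on day 0. The first dose was given orally ½ h before infection, then IP for 5 days. Vehicles were 100% DMSO or DMSO/PEG200 (1/50); suramin was formulated in PBS. Mortality was monitored daily, ill animals were euthanized, and survivors were counted on day 14 post-infection.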

## Cc1cc(C)c(Nc2nc(Nc3ccc(C#N)cc3)nc(Nc3ccc(Nc4nc(Nc5ccc(C#N)cc5)nc(Nc5c(C)cc(C)cc5C)n4)cc3)n2)c(C)c1
[1]
  pIC50: 6.28
[2]
  pIC50: 7.70
[3]
  pIC50: < 4.19
[4]
  pIC50: < 4.19
[5]
  pIC50: < 4.19
[6]
  pIC50: < 4.19

## CO[C@H]1O[C@@H]2O[C@@]3(C)CC[C@H]4[C@H](C)CC[C@@H]([C@H]1C)[C@@]24OO3
[5]
  pIC50: 7.70
[6]
  pIC50: < 4.19

## O=C(Cn1ccnc1[N+](=O)[O-])NCc1ccccc1 [BENZNIDAZOLE]
[3]
  pIC50: 5.59
[6]
  pIC50: < 4.19

## CCN(CC)CCCC(C)Nc1ccnc2cc(Cl)ccc12 (stereo not drawn) [CHLOROQUINE]
[6]
  pIC50: < 4.19

## Nc1nc(N)nc(Nc2ccc([As]3SCC(CO)S3)cc2)n1 (stereo not drawn) [MELARSOPROL]
[6]
  pIC50: 5.13

## CCCCCCCCCCCCCCCCOP(=O)([O-])OCC[N+](C)(C)C [MILTEFOSINE]
[6]
  pIC50: < 4.19

## CC1CS(=O)(=O)CCN1/N=C/c1ccc([N+](=O)[O-])o1 (stereo not drawn) [NIFURTIMOX]
[3]
  pIC50: 6.15
[6]
  pIC50: < 4.19

## Cc1ccc(C(=O)Nc2ccc(S(=O)(=O)O)c3cc(S(=O)(=O)O)cc(S(=O)(=O)O)c23)cc1NC(=O)c1cccc(NC(=O)Nc2cccc(C(=O)Nc3cc(C(=O)Nc4ccc(S(=O)(=O)O)c5cc(S(=O)(=O)O)cc(S(=O)(=O)O)c45)ccc3C)c2)c1 [SURAMIN]
[6]
  pIC50: < 4.19
[7]
  Activity: 100%
[8]
  Activity: Active
